Assay results taken from the RNAGym collection of RNA variant scans (doi:10.1126/science.aae0568).
Variants at the floor of the assay were thinned out.

B1: tRNA (parent)
chain: GUUCCGUUGGCGUAAUGGUAACGCGUCUCCCUCCUAAGGAGAAGACUGCGGGUUCGAGUCCCGUACGGAACG

Variants of: B1
Test: yeast fitness relative to wild type (ratio to wild type); higher = fitter; tRNA-Arg(CCU), competitive growth, 37 C, YPD
How it was run: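 Genotype frequency changes were the basis for Darwinian fitness relative to wild type. The frequencies came from 100-nucleotide paired-end sequencing of gene amplicons from the start population and each end population of pooled yeast strains with tRNA-Arg(CCU) gene variants at the native locus. Competition ran in YPD at 37°C for 24 hours in six replicates, genotypes needed ≥ 100 starting reads, and estimates < 0.5 were set to 0.5.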

Variant	yeast fitness
GUUCCGUUGGUGUAAUGGUAACGAGUCUCCCUCCUAAGGAGGAGACUGCGGGUUCGUGUCCCGAACGGUACG [C11U C24A A42G A57U U64A A69U]	0.505
GUUCCGUUGGUGUAAUGGUAACGCGUCUCCCUCCUAAGGAGACGACUGCGGGUUCGAGUCCCGUAUGGAACG [C11U A43C C66U]	0.699
GUUCCGUUGGUGUAAUGGUAACGCGUAUCCCUCCUAAGGAGAAGACUGCGGGUGCGAGUCCCGUACGGAACG [C11U C27A U54G]	≤ 0.5
GUUCCGUUGGUGUAAUGGUAAAGCGUCUCCCUCCUAAGGUGAAGAUUGCGGGUUCGAGUCUCGUACGGAACG [C11U C22A A40U C46U C61U]	≤ 0.5
GUUCCGUUGGUGUAAUGGUAACGCGUCUGCCUCCUACGGAGUAGACUGCGGGUUCGGGUCCCGUACAGAACG [C11U C29G A37C A42U A57G G67A]	0.566
GUUCCGUUGGUGUAAUGGUAACGCGUCUUCCUCCUUAGGAGAAGACUGCGGGUUCGAGUCCCGUAUAGAACG [C11U C29U A36U C66U G67A]	≤ 0.5
GUUCCGUUGGUGUAAUGGUAACGCGUCUCCCUCCUAAGGAGGAGACUGCGUGUUCGUGUCCCGUACGGAACG [C11U A42G G51U A57U]	≤ 0.5
GUUCCGUUGGUGUAAUGGUAACGCGUGUCCCUCCUAAGGAGACGACUGCGGGUUCGUGUCCCGUACGGAACG [C11U C27G A43C A57U]	0.696
GUUCCGUUGGUGUAAUGGUAACGCGUCUCCCUCCUAAGGAGCAGACUGCGGGUUCGCGUCCCGUACGGAACG [C11U A42C A57C]	≤ 0.5
GUUCCGUUGGUGUAAUGGUAAAGCGUCUGCCUUCUAAGGAGAAGACUGCGGGUUCGAGUCCCGUACGGACCG [C11U C22A C29G C33U A70C]	0.551
GUUCCGUUGGUGUAAUGGUAACGCGUCUCCUUCCUAAGGAGAAGACUGCGGGUUCGAGUCUCGUACGGUACG [C11U C31U C61U A69U]	≤ 0.5
GUUCCGUUGGUGUAAUGGUAACGCGUCUCUCUCCUAAGGAGAAGACUGCGGCUUCGAGUCCCGUACGGAACG [C11U C30U G52C]	≤ 0.5
GUUCCGUUGGUGUAAUGGUAACGCGUCUCCCUCCUAAGGAGAAGUCUGCGGGUUCGAGUCCCGUUCGGAACG [C11U A45U A65U]	0.82
GUUCCGUUGGUGUAAUGGUAACGCGUCUUCCUCCUAAGGAGAAGACUGCGGGUUCGAGCCCCGUACGGAACG [C11U C29U U59C]	≤ 0.5
GUUCCGUUGGUGUAAUGGUAACGCGUGUCCCUCCUAAGGAGAUGACUGCGGGUUCGAGUCCCAUACGGAACG [C11U C27G A43U G63A]	≤ 0.5
GUUCCGUUGGUGUAAUGGUAACGCGUCUCCUUCCUAAGGAGAAGAGAGCGGGUUCGAGUCCCGUCCGGAACG [C11U C31U C46G U47A A65C]	≤ 0.5
GUUCCGUUGGUGUAAUGGUAACGCGUCUCCGUCCUAAGGAGAAGAAUGCGGGUUCGAGUCCCCUUCGGAACG [C11U C31G C46A G63C A65U]	0.531
GUUCCGUUGGUGUAAUGGUAACGCGUCUCCUUCCCAAGGAGAAGACUGCGGGUUCGAGUCCCGUACGGUACG [C11U C31U U35C A69U]	≤ 0.5
GUUCCGUUGGUGUAAUGGUAACGCGUCUCGCUCCAAAGGAGAAGAUUGCGAGUUCAAGUCCCGUACGGAACG [C11U C30G U35A C46U G51A G56A]	≤ 0.5

Variant	yeast fitness
GUUCCGUUGGUGUAAUGGUAAGGCGUCUCCCUCCUAAGGAGAAGACUGCGGGUUCGAGUCCCGUACGGACCG [C11U C22G A70C]	0.669
GUUCCGUUGGUGUAAUGGUAAGGCGUCUCCCUCCUGAGGAGAAGACUGCGGGUUCGAGUCCCGUACGGAACG [C11U C22G A36G]	0.675
GUUCCGUUGGUGUAAUGGUAAAGCGUCUGCCUUCCAAGGAGAAGACUGCGGGUUCGAGUCCCGUACGGACCG [C11U C22A C29G C33U U35C A70C]	≤ 0.5
GUUCCGUUGGUGUAAUGGUAACGCGUCUCCUUCCUAAGGAGAAGACUGCGGGUUCGAGUCCCGAACGGAGCG [C11U C31U U64A A70G]	≤ 0.5
GUUCCGUUGGUGUAAUGGUAAGGCGUCUCCCUCCUAAGGAGAAGACUGCGGGUUCGAGUCCUGUACGCAACG [C11U C22G C62U G68C]	0.542
GUUCCGUUGGUGUAAUGGUAACGGGUCUCCCUCCUCGGGAGAAGACUGCGGGUUCGAGUCCCGUACGGACCG [C11U C24G A36C A37G A70C]	≤ 0.5
GUUCCGUUGGUGUAAUGGUAACGGGUCUCCCUCCUAAGGAGAAGACUGCGGGUUCGAGAACCGUACGGAACG [C11U C24G U59A C60A]	≤ 0.5
GUUCCGUUGGUGUAAUGGUAACGCGUCUCCCUCCUAAGGGGAACACUGCGGGCUAGAGUCCCGUUCGGAACG [C11U A40G G44C U53C C55A A65U]	≤ 0.5
GUUCCGUUGGUGUAAUGGUAACGCGUCUCCCUGCUAUGGAGAAGACUGCGGGUUCGAGUCCCGUACGGAACG [C11U C33G A37U]	≤ 0.5
GUUCCGUUGGUGUAAUGGUAACGCGUCUCCGUCCUAAGGAGAAGACUGUGGGUUCGAGUCCCGUACAGAACG [C11U C31G C49U G67A]	≤ 0.5
GUUCCGUUGGUGUAAUGGUAACGCGUCUCCCUCCUAAGGAGGAGACUGCGGGUUCGAGUCCGGUACGGUACG [C11U A42G C62G A69U]	≤ 0.5
GUUCCGUUGGUGUAAUGGUAAUGCGUCUCCCUCCUAAGGAGAAGACUGCGGGUUCGAGUCCCGUUCGGUACG [C11U C22U A65U A69U]	≤ 0.5
GUUCCGUUGGUGUAAUGGUAACGUGUCUGCCUCCUAAAGCGAAGACUGCGGGUUCGAGUCACGUGCGGAACG [C11U C24U C29G G38A A40C C61A A65G]	≤ 0.5
GUUCCGUUGGUGUAAUGGUAACGCGUCUCCCUCCUAAGGAGAAGUCUGCGGGUUCGAGUCCCGUAAGGAACG [C11U A45U C66A]	0.659
GUUCCGUUGGUGUAAUGGUAACGCGUCUCCCUCCUAAGGAGAAGACUGCGGGUUCGAGUCCCGUACGGCACG [C11U A69C]	0.905
GUUCCGUUGGUGUAAUGGUAACGGGUCUCCCUCCUAAGGAGAAGACUGCGGGUUCGGGUCCCGUACGGAACG [C11U C24G A57G]	≤ 0.5
GUUCCGUUGGUGUAAUGGUAACGCGUCUCCCUUCUGAGAAGAAAACUGCGGGUUCGAGUCCCGUACGGAACG [C11U C33U A36G G39A G44A]	≤ 0.5
GUUCCGUUGGUGUAAUGGUAACGCGUCUCCCUCCUAAGGAGAAGACUGCGGGUUCGUGUGCCGUACGCAACG [C11U A57U C60G G68C]	≤ 0.5
GUUCCGUUGGUGUAAUGGUAACGCGUCUCCCUCCUAAGGAGCAGACUGUGGGUUCGAGUCCCGUACGGAACG [C11U A42C C49U]	0.734
